From PubChem BioAssay
bIAP inhibitor – bovine intestinal alkaline phosphatase inhibitors, primary screen, selectivity assay for TNAP inhibitor project, biochemical, bovine IAP, CDP-star luminescence | inhibition, % at 20 µM | 190,000 tested, under 10 active | purified bovine IAP, 30 min | alkaline phosphatase, intestinal [Bos taurus];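 active = over 50% inhibition of intestinal alkaline phosphatase at 20 µM in the single-dose screen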
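Assay system: bovine IAP enzyme; medium: DEA buffer 100 mM, pH 9.8, with MgCl2 1.0 mM, ZnCl2 0.02 mM; doses: 20 µM single dose; incubation: enzyme reaction for 30 min at room temperature; detection: CDP-star luminescence signal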
bIAP act – bovine intestinal alkaline phosphatase activators, primary screen, biochemical, bovine IAP, CDP-star luminescence | purified bovine IAP, 30 min; stronger effect = higher value; fold of DMSO-control signal, blank-subtracted | activation factor at 20 µM | hit rate 0.17% among 200,000 | AID 1016, 2008;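 active = activation factor of 2 or more at 20 µM, a signal rise over negative controls twice the positive control's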
hIAP act – human IAP activators, primary screen, biochemical, luminescence, uHTS. Intestinal-type alkaline phosphatase (Homo sapiens), P09923. purified human IAP, CDP-Star luminescence, 30 min; stronger effect = higher value; 1 = vehicle-only enzyme, 0 = enzyme-free background. activation factor at 10 µM. hit rate 0.16% among 330,000. AID 2524, 2010;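 active = activation factor of the enzyme at least 2-fold when tested at 20 µM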
Target sequence (P09923 whole entry, looked up): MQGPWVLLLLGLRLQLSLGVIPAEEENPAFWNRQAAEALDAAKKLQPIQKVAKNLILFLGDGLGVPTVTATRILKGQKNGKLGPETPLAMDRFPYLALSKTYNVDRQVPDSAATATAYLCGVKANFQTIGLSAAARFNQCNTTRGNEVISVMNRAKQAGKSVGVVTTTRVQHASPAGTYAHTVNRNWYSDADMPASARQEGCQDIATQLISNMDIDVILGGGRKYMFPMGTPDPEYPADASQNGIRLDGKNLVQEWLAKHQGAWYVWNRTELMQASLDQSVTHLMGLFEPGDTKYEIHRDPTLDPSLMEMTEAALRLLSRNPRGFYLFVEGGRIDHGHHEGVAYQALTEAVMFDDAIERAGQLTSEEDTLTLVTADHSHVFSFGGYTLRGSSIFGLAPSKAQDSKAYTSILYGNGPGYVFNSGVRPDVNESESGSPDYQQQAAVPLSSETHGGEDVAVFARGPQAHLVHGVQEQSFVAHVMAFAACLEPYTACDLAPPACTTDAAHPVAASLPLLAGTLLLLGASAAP
hIAP block – human IAP inhibitors, primary screen, biochemical, luminescence, uHTS; purified IAP, CDP-Star luminescence, 30 min; inhibition, % at 10 µM; hit rate 0.12% among 330,000;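 active = inhibition reaching a set limit with compound at 10 µM in the primary screen, cut at about 35% in these data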
mIAP act – activators of mouse IAP, primary screen, biochemical, luminescence, uHTS | intestinal alkaline phosphatase [Mus musculus] | muIAP, CDP-Star luminescence, 30 min; stronger effect = higher value; 1 = vehicle-only enzyme signal, 0 = enzyme-free wells | activation factor at 10 µM | hit rate 0.24% among 330,000 | AID 2805, 2010;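 active = activation factor of at least 2 at 20 µM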
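Assay system: mouse IAP enzyme; Reagent: CDP-Star chemiluminescent phosphatase substrate; Compound: DMSO-dissolved test compounds; Incubation: 30 min, room temperature; Technique: luminescence from enzymatic CDP-Star hydrolysis; Controls: DMSO-only wells and no-enzyme negative control.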
mIAP inh – inhibitors of mouse IAP, primary screen, biochemical, luminescence, uHTS; purified mouse IAP, CDP-Star luminescence, 30 min; inhibition, % at 10 µM; hit rate 0.2% among 330,000;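 active = inhibition of at least 40% at 10 µM in the primary screen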
hIAP act confirm – human IAP activators, confirmation, biochemical, luminescence, single concentration, uHTS hits; shares compounds with hIAP act; purified IAP, CDP-Star luminescence, 30 min; stronger effect = lower value; activation (%Activity, negative = activation), % at 8.3 µM; hit rate 10% among 880;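 active = at least twofold enzyme activation in any of six single-dose repeats, which the averaged readout prints as negative percent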
Numbers stand for hits; . = inactive; / = no result shown. Sampled rows, rich in hits. Any-hit rate of the full collection: about 0.72%.

SMILES | bIAP inhibitor | bIAP act | hIAP act | hIAP block | mIAP act | mIAP inh | hIAP act confirm
O=C(CNC(=S)NC(=O)c1cccs1)c1ccccc1 | . | . | . | . | . | . | /
NS(=O)(=O)c1ccc(NC(=O)c2cc(-c3ccccc3O)n[nH]2)cc1 | / | / | 2.03 | . | . | . | .
Cn1c(=O)c2c(ncn2CC(=O)OCC(=O)c2ccc(F)c(F)c2)n(C)c1=O | / | / | . | . | . | . | /
CCn1c(C)nc2cc(C(=O)N/N=C/c3cccc(O)c3O)ccc21 | . | . | 2.6 | . | . | . | -43
CCCCNC(=O)N(O)C1N(/N=C/c2cccs2)C(=S)SC1(C)C (stereo unspecified) | / | / | . | 36 | . | . | .
CCc1ccc(C(=O)NNC(=O)c2n[nH]c(=O)c3ccccc23)cc1 | / | / | . | . | . | . | /
CC(C)c1c(C(=O)N/N=C/c2ccc3c(c2)OCO3)nnn1-c1nonc1N | / | / | . | . | . | . | /
CCOc1cccc(/C=N/NC(=O)c2cc(C3CC3)[nH]n2)c1O | / | / | 2.5 | . | . | . | .
CC(=O)Nc1nc(-c2ccc(Br)s2)cs1 | . | . | 2.2 | . | . | . | .
S=c1[nH]nc(-c2ccccc2Cl)n1Cc1ccccc1 | . | . | . | . | . | . | /
COc1cc(/C=C2/C(=O)N(c3ccc(Br)cc3)N=C2C)cc([N+](=O)[O-])c1O | / | / | . | 38.3 | . | . | .
Cc1cc(C)cc(OCC(=O)NNC(=O)c2cc(C)[nH]n2)c1 | . | . | 2.07 | . | . | . | -94.6
COCCNC(=O)C(=O)NCC1OCCCN1S(=O)(=O)c1cccs1 (stereo unspecified) | . | . | . | . | . | . | /
O=S(=O)(c1ccccc1)N1CCCC1c1cccs1 (stereo unspecified) | / | / | . | 53 | . | . | -172
CCC(=O)N1N=C(c2ccc(NS(=O)(=O)c3ccccc3)cc2)CC1c1ccco1 (stereo unspecified) | / | / | . | . | . | . | /
COc1ccc(N(C(=O)c2ccn[nH]2)C(C(=O)NC2CCCC2)c2ccc(F)cc2)cc1 (stereo unspecified) | / | / | 2.48 | . | . | . | .
CCOC(=O)c1ccc(NC(=O)c2nc[nH]c2C(=O)NCCCCCNC(=O)OC(C)(C)C)cc1 | / | / | 2.29 | . | . | . | .
S=c1[nH]nc(COc2ccccc2)n1/N=C/C=C/c1ccccc1 | . | . | . | . | . | . | /
CC(=O)Nc1ccc(S(=O)(=O)N(C)CC(=O)NNC(=O)Cc2nc3ccccc3n2C)cc1 | / | / | 2.3 | . | . | . | .
CC(=O)NNc1ncnc2c1cnn2-c1ccc(C)c(C)c1 | . | . | 2.5 | . | . | . | .
COc1ccc(NS(=O)(=O)c2cccc(C(=O)NCCCn3ccnc3)c2)cc1 | / | / | . | . | . | . | /
Cc1ccnc(NC(=O)c2ccc(OCc3c(C)noc3C)cc2)c1 | / | / | . | . | . | . | /
COc1ccccc1NC(=O)NNC(=O)c1cc2ccccc2cc1O | / | / | 2.01 | . | . | . | .
c1ccc(-c2cc3c(ccc4nonc43)nn2)cc1 | . | . | . | . | . | . | /
CCOc1ccc(NC(=O)C(CC)n2nc(C)c3c(C)n(-c4ccccc4)nc3c2=O)cc1 (stereo unspecified) | / | / | . | . | . | . | /
SMILES | bIAP inhibitor | bIAP act | hIAP act | hIAP block | mIAP act | mIAP inh | hIAP act confirm
Cc1ccc(S(=O)(=O)NNC(=O)C(O)(c2ccccc2)c2ccccc2)cc1 | . | . | . | . | . | . | /
CCOc1ccc(Br)cc1C1=NN(C(C)=O)C(c2ccc([N+](=O)[O-])s2)O1 (stereo unspecified) | / | / | . | . | . | . | /
Cc1ccc(C(=O)NNC(=O)c2n[nH]c(=O)c3ccccc23)cc1C | / | / | 2.18 | . | . | . | .
COC(=O)CCC(=O)Nc1ccc2oc3c(c2c1)CCCC3 | / | / | . | 42.4 | . | . | .
O=C(CCS(=O)(=O)c1ccccc1)N(CCCN1CCOCC1)c1nc2ccc(F)cc2s1 | / | / | . | . | . | . | /
Cc1nn(CC(=O)O)c(C)c1NC(=O)c1cccs1 | / | / | . | 41.8 | . | . | .
O=c1c2ccccc2nc(N/N=C/c2c(O)ccc3ccccc23)n1O | . | . | 2.03 | . | . | . | -53.7
O=C1/C(=C/c2cccc([N+](=O)[O-])c2)Oc2cc(O)ccc21 | / | / | . | . | . | . | /
COc1ccc(C(CNC(=O)c2ccc(S(=O)(=O)N3CC(C)CC(C)C3)cc2)N(C)C)cc1 (stereo unspecified) | / | / | . | . | . | . | /
CCc1cccc(CC)c1NC(=O)CN(CC(=O)O)CC(=O)O | / | / | 2.1 | . | . | . | .
CC(C)CC(=O)NC(=S)Nc1ccccc1C(=O)Nc1ccccc1 | . | . | 2.7 | . | . | . | .
Cc1cc(NC(=O)c2ccc(N3C(=O)C4C5C=CC(C5)C4C3=O)cc2)no1 (stereo unspecified) | . | . | 3.01 | . | . | . | -161.4
Cc1ccc(C)c(NC(=S)NCc2ccccc2)c1 | / | / | . | . | . | . | /
O=C(NCc1ccccc1)C(=O)Nc1nc(-c2ccccc2)cs1 | / | / | . | . | . | . | /
Cc1ccc(N(C(=O)CNC(=O)c2ccco2)C(C(=O)NC2CCCC2)c2cccnc2)c(C)c1 (stereo unspecified) | / | / | . | . | . | . | /
O=C(CSc1ncccn1)Nc1ccccc1 | . | . | . | . | . | . | /
c1ccc(-c2nnc(CN3CCCCC3)o2)cc1 | / | / | . | . | . | . | /
CC(C)N(c1ccccc1)c1ccc(NC(=O)COC(=O)CCN2C(=O)c3cccc([N+](=O)[O-])c3C2=O)cc1 | . | . | . | . | . | . | /
COc1cc2c(cc1OC)[C@H](C)N(C(=S)Nc1ccc(F)cc1)CC2 | / | / | 2.27 | . | . | . | .
COC(=O)CN1C(=O)C(O)(CC(=O)c2ccccc2)c2ccccc21 (stereo unspecified) | . | . | . | . | . | . | /
CCn1c(C)nc2cc(C(=O)NNC(=S)Nc3ccc(C)cc3)ccc21 | / | / | 2.01 | . | . | . | .
Cc1ccc(C)c(NC(=O)c2cc(-c3cc(C)ccc3O)n[nH]2)c1 | / | / | 2.21 | . | . | . | .
Cc1cc(OCC(=O)OCC(=O)N(C)Cc2ccccc2C)ccc1Cl | / | / | . | . | . | . | /
CCOC(=O)CSc1nnc(Cc2ccccc2)n1-c1ccc(C)cc1 | . | . | . | . | . | . | /
S=c1[nH]nc(-c2cc(-c3ccccc3)n[nH]2)n1/N=C/c1c(Cl)cccc1Cl | / | / | . | . | . | . | /
